This passage reports Benzidine positive cells, Cell growth and Concentration results from ChEMBL document CHEMBL1121699, “Induction of differentiation of leukemia cells in vitro by N-substituted amides, lactams, and 2-pyridones” (1981).

The test system of assay [1] is Erythroleukemia cell line. The assay can be described thus: Percentage of benzidine-positive murine erythroleukemia cells on day 6. It is filed as functional, Mus musculus. In outline: (§1)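 Clone 745A erythroleukemia cells were exposed continuously from seeding (1 × 10^5 cells/mL) to graded twofold concentrations over at least a 10-fold range, in at least two experiments, with a Me2SO (210 mM) positive control. On day 6, hemoglobin-containing cells were stained blue with acid benzidine peroxide and counted by light microscopy. The optimum concentration was averaged across experiments.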

The subject of assay [2] is Erythroleukemia cell line. Description: Cell growth was measured on day 3, after murine erythroleukemia cells were exposed at a cell concentration of 1*10e5 cells/mL. The format is functional, Mus musculus. The method, boiled down: (§2)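 Friend murine erythroleukemia cells (clone 745A) were grown in DMEM with 15% fetal calf serum at 37 °C in 10% CO2. Agents were given as aqueous, ethanol or acetone solutions at seeding (1 × 10^5 cells/mL) and left on continuously. Cells were counted electronically on day 3 or day 6 and expressed as percentage of control growth. Runs were in duplicate.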

The test system of assay [3] is Erythroleukemia cell line. The assay can be described thus: Cell growth was measured on day 6 after murine erythroleukemia cells were exposed at a cell concentration of 1*10e5 cells/mL. It is filed as functional, Mus musculus. In outline:
as §2

The subject of assay [4] is Erythroleukemia cell line. Description: Concentration producing the maximum percentage of benzidine-positive cells after 6-days of continuous exposure in murine leukemia cells. It is filed as functional, cell-based. To be noted: Mus musculus. In outline:
as §1

For the compound `O=C1CCCCN1`, the Benzidine positive cells in assay [1] worked out at 64%. The values for the Cell growth in assay [2] and in assay [3] were 72% and 67%, respectively. For the same compound, the Concentration in assay [4] was determined as 40 mM.

With `Oc1ccccn1`, the Benzidine positive cells in assay [1] is reported as 95%. In addition, the results for the Cell growth in assay [2] and in assay [3] were 114% and 77%, respectively. The same compound gave a Concentration in assay [4] of 16 mM.

In turn, `O=C(CCl)Nc1ccccn1` gave a Benzidine positive cells in assay [1] of 83%. The Cell growth in assay [2] turned out to be 98%; in assay [3], 119%. The compound also had a Concentration in assay [4] of 2 mM.

The compound `CC(=O)N1CCCCCC1=O` returned a Benzidine positive cells in assay [1] of 53%. The figures for the Cell growth in assay [2] and in assay [3] were 102% and 85%, respectively. Further, the Concentration in assay [4] is 4 mM.

Regarding `CNC(C)=O`, the Benzidine positive cells in assay [1] was 90%. Also, the values for the Cell growth in assay [2] and in assay [3] were 121% and 55%, respectively. The compound further registered a Concentration in assay [4] of 40 mM.

For `CC(=O)NC1CCCCC1`, the Benzidine positive cells in assay [1] stood at 92%. Besides, the Cell growth came out at 95% in assay [2] and 150% in assay [3]. In assay [4], this compound displayed a Concentration of 4 mM.

In turn, `CCN1CCCC1=O` had a Benzidine positive cells in assay [1] of 90%. Further, the Cell growth in assay [2] was 53%; in assay [3], 81%. Moreover, the Concentration in assay [4] came out at 10 mM.

In assay [1], `CCN1CCCCC1=O` returned a Benzidine positive cells of 87%. The Cell growth in assay [2] amounted to 186%; in assay [3], 84%. The Concentration in assay [4] worked out at 4 mM.

As to `O=C(Nc1ccccn1)C(F)(F)F`, the Benzidine positive cells in assay [1] turned out to be 69%. For the same compound, the Cell growth is given as 98% in assay [2] and 89% in assay [3]. Further, the Concentration in assay [4] is 1 mM.

In turn, `CC(=O)N(C)C` had a Benzidine positive cells in assay [1] of 84%. Moreover, the figures for the Cell growth in assay [2] and in assay [3] were 32% and 21%, respectively. The Concentration in assay [4] amounted to 40 mM.

In assay [1], `O=C1CCCCCN1` [CAPROLACTAM] gave a Benzidine positive cells of 82%. Also, the Cell growth in assay [2] amounted to 95%; in assay [3] it was 81%. The Concentration in assay [4] is 20 mM.

Take `CN1CCCCC1=O`: the Benzidine positive cells in assay [1] was determined as 89%. Moreover, the Cell growth in assay [2] came out at 97%; in assay [3] it was 69%. The Concentration in assay [4] was 5 mM.

Compound `CN1CCCC1=O` [METHYLPYRROLIDONE] displayed a Benzidine positive cells in assay [1] of 87%. For the same compound, the values for the Cell growth in assay [2] and in assay [3] were 97% and 83%, respectively. In addition, the Concentration in assay [4] is 10 mM.

The compound `CCCn1ccccc1=O` displayed a Benzidine positive cells in assay [1] of 82%. Besides, the Cell growth in assay [2] is listed as 112%; in assay [3], 129%. In assay [4], this compound had a Concentration of 2 mM.

In the case of `CNC(=O)c1ccccn1`, the Benzidine positive cells in assay [1] came out at 60%. For the same compound, the Cell growth in assay [2] is 50%; in assay [3], 80%. The compound also displayed a Concentration in assay [4] of 2 mM.

For the compound `CCCCCCn1ccccc1=O`, the Benzidine positive cells in assay [1] stood at 58%. In addition, the Cell growth turned out to be 101% in assay [2] and 75% in assay [3]. The compound further yielded a Concentration in assay [4] of 1 mM.

Compound `CC(=O)N1CCCC1` showed a Benzidine positive cells in assay [1] of 60%. In addition, the values for the Cell growth in assay [2] and in assay [3] were 54% and 99%, respectively. The compound also yielded a Concentration in assay [4] of 4 mM.

`CC(=O)N1CCCC1=O` displayed a Benzidine positive cells in assay [1] of 73%. The Cell growth in assay [2] was 156%; in assay [3] it was 116%. In addition, the Concentration in assay [4] turned out to be 20 mM.

Compound `CC(=O)Nc1ccccc1` [ACETANILIDE] came in with a Benzidine positive cells in assay [1] of 71%. The Cell growth in assay [2] is on record as 75%; in assay [3], 65%. For the same compound, in assay [4], the Concentration was determined as 4 mM.

In assay [1], `CCCCn1ccccc1=O` came in with a Benzidine positive cells of 76%. Besides, the Cell growth is recorded as 103% in assay [2] and 125% in assay [3]. Moreover, in assay [4], the Concentration came out at 1 mM.

`CC(=O)N1CCCCC1` had a Benzidine positive cells in assay [1] of 85%. Further, the Cell growth in assay [2] worked out at 50%; in assay [3], 138%. For the same compound, the Concentration in assay [4] was found to be 8 mM.

`CCn1ccccc1=O` yielded a Benzidine positive cells in assay [1] of 86%. In addition, the Cell growth in assay [2] was determined as 78%; in assay [3], 79%. In assay [4], the Concentration was determined as 4 mM.

In assay [1], `CC(=O)Nc1cccnc1` gave a Benzidine positive cells of 86%. Also, the figures for the Cell growth in assay [2] and in assay [3] were 183% and 167%, respectively. Also, the Concentration in assay [4] came out at 5 mM.

In turn, `CC(=O)Nc1ccncc1` gave a Benzidine positive cells in assay [1] of 34%. For the same compound, the Cell growth came to 37% in assay [2] and 60% in assay [3]. In assay [4], this compound yielded a Concentration of 5 mM.

Consider `CC(=O)N(c1ccccn1)c1ccccn1`, for which the Benzidine positive cells in assay [1] was determined as 36%. Further, the Cell growth in assay [2] came to 74%; in assay [3], 85%. Besides, the Concentration in assay [4] worked out at 2 mM.

For the compound `CN1CCCCCC1=O`, in assay [1], the Benzidine positive cells turned out to be 90%. Moreover, the values for the Cell growth in assay [2] and in assay [3] were 109% and 68%, respectively. The Concentration in assay [4] was found to be 2 mM.

For the compound `CNC(=O)c1ccccc1`, in assay [1], the Benzidine positive cells was 62%. Moreover, the figures for the Cell growth in assay [2] and in assay [3] were 54% and 99%, respectively. Also, the Concentration in assay [4] stood at 1 mM.

In assay [1], `CC(=O)N1CCCCC1=O` came in with a Benzidine positive cells of 86%. Further, the Cell growth in assay [2] came to 170%; in assay [3], 74%. This compound yielded a Concentration in assay [4] of 20 mM.

`CC(=O)Nc1ccccn1`: the Benzidine positive cells in assay [1] is given as 85%. Moreover, the results for the Cell growth in assay [2] and in assay [3] were 144% and 58%, respectively. This compound showed a Concentration in assay [4] of 2 mM.

As to `O=C(Nc1ccccn1)c1ccccn1`, in assay [1], the Benzidine positive cells came to 33%. In addition, the Cell growth was determined as 35% in assay [2] and 50% in assay [3]. In assay [4], the Concentration worked out at 1 mM.

In the case of `CNC(=O)c1cccnc1` [NICOTINYL METHYLAMIDE], in assay [1], the Benzidine positive cells came out at 93%. Also, the Cell growth in assay [2] was 94%; in assay [3] it was 78%. The Concentration in assay [4] was found to be 4 mM.

Take `O=C1CCCN1` [2-PYRROLIDONE]: in assay [1], the Benzidine positive cells came to 89%. In addition, the figures for the Cell growth in assay [2] and in assay [3] were 26% and 100%, respectively. Further, the Concentration in assay [4] was determined as 100 mM.

For `CCN1CCCCCC1=O`, the Benzidine positive cells in assay [1] was determined as 96%. The results for the Cell growth in assay [2] and in assay [3] were 106% and 63%, respectively. The Concentration in assay [4] was found to be 4 mM.

Compound `CC(C)n1ccccc1=O` gave a Benzidine positive cells in assay [1] of 90%. Further, the values for the Cell growth in assay [2] and in assay [3] were 96% and 80%, respectively. In assay [4], this compound registered a Concentration of 2 mM.

Compound `Cn1ccccc1=O` showed a Benzidine positive cells in assay [1] of 89%. Besides, the Cell growth in assay [2] worked out at 74%; in assay [3] it was 62%. This compound also yielded a Concentration in assay [4] of 4 mM.
